Sampled rows, rich in hits. Any-hit rate of the full collection: about 0.72%.
bIAP activator = bovine intestinal alkaline phosphatase activators, primary screen, biochemical, bovine IAP, CDP-star luminescence. purified bovine IAP, 30 min; active compounds read high; fold of DMSO-control signal, blank-subtracted. activation factor at 20 µM. actives 0.17% (n = 200,000). AID 1016, 2008;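 active means activation factor of 2 or more at 20 µM, a signal rise over negative controls twice the positive control's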
bIAP inh = bovine intestinal alkaline phosphatase inhibitors, primary screen, selectivity assay for TNAP inhibitor project, biochemical, bovine IAP, CDP-star luminescence; purified bovine IAP, 30 min; inhibition, % at 20 µM; 190,000 tested, under 10 active; AID 1019, 2008;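 active means over 50% inhibition of intestinal alkaline phosphatase at 20 µM in the single-dose screen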
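Assay system – bovine IAP enzyme · Quantity – bovine IAP at 1/65,000,000 final dilution · Detection – CDP-star luminescence signal · Times – 30 min reaction at room temperature · Also added – CDP-star substrate at 30 µM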
mIAP inh = inhibitors of mouse IAP, primary screen, biochemical, luminescence, uHTS | inhibition, % at 10 µM | intestinal alkaline phosphatase [Mus musculus] | purified mouse IAP, CDP-Star luminescence, 30 min | actives 0.2% (n = 330,000);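 active means inhibition of at least 40% at 10 µM in the primary screen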
hIAP block = human IAP inhibitors, primary screen, biochemical, luminescence, uHTS; inhibition, % at 10 µM; AID 2544, 2010; actives 0.12% (n = 330,000); purified IAP, CDP-Star luminescence, 30 min;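 active means inhibition reaching a set limit with compound at 10 µM in the primary screen, cut at about 35% in these data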
Target sequence (P09923 whole entry, looked up): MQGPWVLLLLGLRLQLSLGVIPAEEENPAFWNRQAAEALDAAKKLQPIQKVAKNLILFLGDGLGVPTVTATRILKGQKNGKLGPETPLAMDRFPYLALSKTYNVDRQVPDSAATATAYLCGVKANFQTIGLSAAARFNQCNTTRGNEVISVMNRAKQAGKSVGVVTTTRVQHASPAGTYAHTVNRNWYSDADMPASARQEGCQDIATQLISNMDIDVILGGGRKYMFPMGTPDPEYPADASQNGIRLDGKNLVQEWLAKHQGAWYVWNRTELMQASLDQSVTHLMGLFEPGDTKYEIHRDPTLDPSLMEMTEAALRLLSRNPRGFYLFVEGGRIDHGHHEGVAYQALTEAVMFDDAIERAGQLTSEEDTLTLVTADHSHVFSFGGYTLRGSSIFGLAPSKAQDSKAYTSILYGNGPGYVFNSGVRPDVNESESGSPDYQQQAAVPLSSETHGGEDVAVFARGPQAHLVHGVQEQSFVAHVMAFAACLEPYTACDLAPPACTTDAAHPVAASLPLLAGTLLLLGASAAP
mIAP act = activators of mouse IAP, primary screen, biochemical, luminescence, uHTS. intestinal alkaline phosphatase [Mus musculus]. muIAP, CDP-Star luminescence, 30 min; active compounds read high; 1 = vehicle-only enzyme signal, 0 = enzyme-free wells. activation factor at 10 µM. actives 0.24% (n = 330,000). AID 2805, 2010;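 active means activation factor of at least 2 at 20 µM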
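also added = chemiluminescent substrate CDP-Star | test system = mouse IAP enzyme | signal = chemiluminescence readout | compound = DMSO-dissolved test compounds | incubation = 30 min at room temperature | benchmarks = DMSO wells, no-enzyme wells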
hIAP act = human IAP activators, primary screen, biochemical, luminescence, uHTS; Intestinal-type alkaline phosphatase (Homo sapiens), P09923; purified human IAP, CDP-Star luminescence, 30 min; active compounds read high; 1 = vehicle-only enzyme, 0 = enzyme-free background; activation factor at 10 µM; actives 0.16% (n = 330,000); AID 2524, 2010;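 active means activation factor of the enzyme at least 2-fold when tested at 20 µM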
hIAP act confirm = human IAP activators, confirmation, biochemical, luminescence, single concentration, uHTS hits; shares compounds with hIAP act; purified IAP, CDP-Star luminescence, 30 min; active compounds read low; activation (%Activity, negative = activation), % at 8.3 µM; actives 10% (n = 880);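 active means at least twofold enzyme activation in any of six single-dose repeats, which the averaged readout prints as negative percent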
Hits are given with their value; . = inactive; / = not tested or not shown.

SMILES	bIAP activator	bIAP inh	mIAP inh	hIAP block	mIAP act	hIAP act	hIAP act confirm
O=C(COC(=O)c1ccc(F)c(S(=O)(=O)N2CCOCC2)c1)Nc1ccc2c(c1)OCO2	/	/	.	.	.	.	/
CCc1ccc(S(=O)(=O)/N=C2\C=C(NS(=O)(=O)c3ccccc3)C(=O)c3ccccc32)cc1	/	/	.	36.1	.	.	.
CC(=O)Nc1cccc(-c2csc(Nc3ccccn3)n2)c1	.	.	.	.	.	2.18	-94.1
Oc1ccc(/C=N\Nc2cc(N3CCOCC3)nc(N3CCOCC3)n2)c(O)c1	.	.	.	.	.	.	/
O=C(N/N=C/c1ccccc1O)C(=O)Nc1ccccn1	.	.	.	.	.	2.05	.
Cc1cccc(-n2cnc(C(=O)NNC(=S)Nc3ccc(Cl)cc3)c2)n1	.	.	.	.	.	2.02	.
Cc1nc2c3cnn(-c4ccccc4)c3ncn2n1	.	.	.	73	.	.	.
COc1ccc2[nH]c(C(=O)NCCCn3ccnc3)cc2c1	/	/	.	.	.	.	/
CC(NS(=O)(=O)OCC(Cl)(Cl)Cl)c1ccc(Br)cc1 (stereo unspecified)	/	/	.	.	.	.	/
O=C(NCCc1ccc(Cl)cc1)C1CCCO1 (stereo unspecified)	/	/	.	.	.	.	/
CCOC(=O)Cc1nc2ccccc2n(CC#N)c1=O	.	.	.	.	.	.	/
O=C(O[C@H]1[C@H](Oc2ccccc2COC(=O)C2(O)C=CCCC2=O)O[C@H](CO)[C@@H](O)[C@@H]1O)c1ccccc1 (stereo partly specified)	/	/	.	.	.	.	/
COC(=O)N=Nc1c(O)[nH]c2ccc(Br)cc12	/	/	.	43.7	.	.	.
CC(=O)N1[C@H](C)C=C[C@]1(Cc1ccccc1)C(=O)NCCc1c[nH]c2ccccc12	/	/	.	.	.	.	/
CCN(CC)c1ccc(/C=N/NC(=O)c2nnn(-c3nonc3N)c2C(C)C)c(O)c1	/	/	.	.	.	2	.
N#Cc1c(-c2ccccc2)nc(N2CCOCC2)[nH]c1=O	.	.	.	38	.	.	.
O=S(=O)(c1ccc(SCc2ccc(Br)cc2)nc1)N1CCCCC1	/	/	.	.	.	.	/
Cc1ccccc1S(=O)(=O)NNC(=O)C(=O)NNc1ccccn1	.	.	.	.	.	3.1	.
CNC[C@@H]1Oc2c(NC(=O)Nc3ccccc3)cccc2C(=O)N([C@@H](C)CO)C[C@H]1C	/	/	.	.	.	.	/
Cc1ccc(S(=O)(=O)NNC(=O)C(=O)NNc2ccccn2)cc1	.	.	.	.	.	3.09	.
O=S(=O)(Nc1ccc2c(c1)OCCO2)c1ccc(Br)s1	.	.	.	.	.	2.1	.
Cc1nn(C)c(C(=O)NNC(=S)NCc2ccccc2)c1Cl	/	/	.	.	.	2	-141
Cc1ccc(C(=O)OCC(=O)NC2CC2)cc1S(=O)(=O)N1CCOCC1	/	/	.	.	.	.	/
O=C(NNc1ncnc2c1cnn2-c1ccc(F)cc1)c1ccco1	/	/	.	.	.	2.6	-47
C=CCSC1=N/C(=C\c2sccc2C)C(=O)S1	.	.	.	.	.	.	/
SMILES	bIAP activator	bIAP inh	mIAP inh	hIAP block	mIAP act	hIAP act	hIAP act confirm
CC(=O)NC(C)c1nc2ccccc2n1CC(=O)NC(C)CCc1ccccc1 (stereo unspecified)	.	.	.	.	.	.	/
CCOc1ccc2oc(C(=O)NNC(=O)c3ccccc3O)c(C)c2c1	/	/	.	.	.	2.4	.
CC(=O)c1cccc(CN2CCC(n3nccc3NC(=O)CCCc3ccccc3)CC2)c1	/	/	.	.	.	.	/
Cc1cc(O)c(-c2cc(C(=O)NCCc3ccc(S(N)(=O)=O)cc3)[nH]n2)cc1C	/	/	.	.	.	2.23	.
O=C(Nc1ccccc1)Nc1ccc(-n2ccc(C(F)(F)F)n2)cc1	/	/	.	.	2.4	.	/
O=C(NCc1cn(-c2ccccc2)nc1-c1ccc(F)cc1)c1cccc([N+](=O)[O-])c1	.	.	.	.	.	.	/
COn1c(-c2ccc(Cl)cc2)nc2ccc(Cl)cc21	.	.	.	.	.	.	/
O=C(CCCSc1ccccc1)Nc1nc(-c2ccco2)c(-c2ccco2)s1	.	.	/	/	/	/	/
C[C@@H]1O[C@@H](O[C@@H]2C(=O)c3c(O)cc(O)cc3O[C@H]2c2ccc(O)c(O)c2)[C@H](O)[C@H](O)[C@H]1O	/	/	.	35.4	.	.	.
Cc1cccc(NC(=O)c2cc(-c3cc(Cl)ccc3O)n[nH]2)c1	/	/	.	.	.	2.03	.
O=C(Cc1ccccc1)NNC(=S)Nc1ccccc1	.	.	.	.	.	2.2	.
COc1ccc(N2CCN(CCNC(=O)CCC(=O)NNc3nc4ccccc4c4nc(C)nn34)CC2)cc1	/	/	.	.	.	2.45	.
Cc1ccc(S(=O)(=O)CCC(=O)Nc2cccc(S(=O)(=O)N3CCCCCC3)c2)cc1	/	/	.	.	.	.	/
O=C(N1CCCCC1)C1(S(=O)(=O)c2ccccc2)CC=CC1	/	/	.	.	.	.	/
O=C(NNC(=O)C1CCCCC1)c1ccco1	.	.	.	.	.	.	/
COc1ccc(NC(=O)/C(C#N)=C\c2cc(C)n(-c3ccc4c(c3)OCO4)c2C)cc1	.	.	.	.	.	2.08	.
CCN(CC)C(=O)Cc1cc(C(=O)O)c2ccccc2n1	.	.	.	.	.	2	.
NS(=O)(=O)c1ccc(-c2ccc(/C=C3\C(=O)Nc4ccccc43)o2)cc1	/	/	.	.	.	.	/
COc1ccc(S(=O)(=O)N2CCCC2c2cccs2)cc1 (stereo unspecified)	/	/	.	.	.	.	/
COc1ccc(C2=NOC(Cn3nc(-c4ccccc4)cc3C(=O)NCc3ccccc3OC)C2)cc1 (stereo unspecified)	/	/	.	.	2.07	.	/
